Tests used:
HLA-A2 = assay: HLA stabilization assay for peptide binding to HLA class I molecules; parameters: species or system human; details: mean value from two experiments; normalized to HIV (40 μM peptide)
T2 cells = format: cell-based, human; details: 4 h 51Cr release; singlets
In short: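 Effector: a clone from RCC-patient PBLs given repeated peptide-loaded autologous DC and PBL stimulations, limiting-dilution cloned, and kept on 120 U/ml IL-2. […] Supernatant 51Cr was gamma-counted.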

cancer cells = assay: cold target inhibition assay; format: cell-based; details: unlabeled peptide-loaded T2 cells, inhibitor:target ratio 20:1; singlets
In short: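 51Cr-labeled (1 h) cancer cell line targets, including an HLA-A2− breast cancer line, were co-cultured 4 h with the peptide-specific CTL clone. The clone came from RCC-patient PBLs and was maintained on 120 U/ml IL-2. Unlabeled peptide-loaded T2 cells were added at 20-fold excess over targets. Supernatant 51Cr was gamma-counted.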

[1] = test system: PBLs from cancer patients; assay: IFN-γ ELISPOT assay, cancer patients; format: cell-based, human; details: all cancer patients tested (BC, MM, RCC)
In short: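 Cells were monocyte-depleted, cryopreserved leukapheresis PBLs from end-stage breast cancer, MM and RCC patients. They were stimulated once with 20 µM peptide, given 40 U/ml IL-2 next day, and tested after 7–8 days. The overnight IFN-γ ELISPOT used 3 × 10^5 cells/well in duplicate ± 5 µM peptide, with 10^4 T2 cells per well. Responders: background-subtracted mean spots ±½ SD >25 per 10^5 cells.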

Sequence	HLA-A2 stabilization relative to HIV (HLA-A2)	lysis of peptide-loaded T2 cells by CB204-specific CTL clone (T2 cells)	inhibition of cancer cell lysis by cold T2 target cells presenting the peptide (cancer cells)	cancer patients with spontaneous T-cell responses [1] [%]
ILIDWLVQV [CB204]	stabilizes HLA-A2 to a higher degree than HIV	able to lyse T2 cells loaded with CB204	inhibited lysis of cancer cells	73
ILKEPVHGV [HIV-1 pol476–484, reference compound]	–	not T2 cells loaded with an irrelevant HIV peptide	–	–
